The values that follow come from ChEMBL document CHEMBL1124370 (1989).

The inhibition is the change of the read-out against control, counted positive when it falls. The term inhibition in vivo denotes the change of the read-out against control, counted positive when it falls. The low end stands for a weak effect, the high end for a strong effect. By Inhibition is commonly meant how much of the control response was suppressed. Read a high Inhibition as a strong effect.

Calls of active or inactive are those of the source. The rule behind the calls is not given here.

Test [1] concerns the target Aldo-keto reductase family 1 member B1 (Bos taurus) (UniProt P16116). The experiment in a line: Inhibition of aldose reductase in partially purified bovine lens preparation at 10e-6 M. An outline of the steps:
(§1)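 Aldose reductase partially purified from bovine lens, with the final chromatographic step of the earlier preparation omitted. Assay run in duplicate with test compound at 1 × 10^-6 M or 1 × 10^-7 M. Reported as % inhibition of enzymatic activity.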

The test system of test [2] is Rattus norvegicus. Kind of test: In vivo inhibition of galactitol accumulation in the sciatic nerves of rat at a dose of 100 mg/kg/day. The following applies: Sciatic nerve. It is filed as functional.
Test [3] concerns Rattus norvegicus. Kind of test: In vivo inhibition of galactitol accumulation in the sciatic nerves of rat at a dose of 26 mg/kg/day. The class given is functional. Particulars: Sciatic nerve.
Test [4] concerns Rattus norvegicus. The experiment in a line: In vivo inhibition of galactitol accumulation in the diaphragm of rat. at a dose of 100 mg/kg/day. The class given is functional.
Test [5] has as its system Rattus norvegicus. The experiment in a line: […] inhibition of sorbitol accumulation in rat sciatic nerves at 5*10e-6 M concentration. The class given is functional, Sciatic nerve. The following applies: in the assay text read “In vitro” for “In vivo”. An outline of the steps:
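Sciatic nerves from male Sprague-Dawley rats (200–250 g), removed after CO2 euthanasia, incubated ex vivo for 3 h at 37 °C under 95% air/5% CO2 in Hank's salts buffer, pH 7.4, with 50 mM glucose and 5 × 10^-6 M test compound. Triplicate incubations; nerve sorbitol measured in duplicate by spectrofluorometric assay. Reported as % inhibition of sorbitol accumulation.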

Test [6] deals with Rattus norvegicus. The experiment in a line: In vivo inhibition of galactitol accumulation in the diaphragm of rat. at a dose of 26 mg/kg/day. It is filed as functional.
Test [7] deals with Aldo-keto reductase family 1 member B1 (Bos taurus) (UniProt P16116). Kind of test: Inhibition of aldose reductase in partially purified bovine lens preparation at 10e-7 M concentration. An outline of the steps:
as §1

Test [8] has as its system Rattus norvegicus. Kind of test: In vivo inhibition of sorbitol accumulation in rat sciatic nerves at 5*10e-5 M concentration. It is filed as functional, Sciatic nerve. Particulars: in the assay text read “In vitro” for “In vivo”. In short, it runs like this:
(§2)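 Sciatic nerves were taken from male Sprague-Dawley rats (200–250 g) after CO2 euthanasia. Nerves were incubated 3 h at 37 °C under 95% air/5% CO2 in Hank's salts buffer, pH 7.4, with 50 mM glucose and (0–5)×10^-5 M compound, in triplicate. Nerve sorbitol was measured spectrofluorometrically in duplicate, and the read-out was % inhibition of sorbitol accumulation.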

Test [9] has as its system Rattus norvegicus. The experiment in a line: In vivo inhibition of galactitol accumulation in the sciatic nerves of rat at a dose of 10 mg/kg/day. It is filed as functional. Particulars: Sciatic nerve.
In test [10] the test system is Rattus norvegicus. Kind of test: In vivo inhibition of galactitol accumulation in the sciatic nerves of rat at a dose of 27 mg/kg/day. It is filed as functional. Particulars: Sciatic nerve.
The test system of test [11] is Rattus norvegicus. The experiment in a line: […] inhibition of sorbitol accumulation in rat sciatic nerves at 10e-5 M concentration. It is filed as functional, Sciatic nerve. In short, it runs like this: as §2
For test [12], the system named is Rattus norvegicus. Kind of test: In vivo inhibition of sorbitol accumulation in rat sciatic nerves at 10e-6 M concentration. The class given is functional, Sciatic nerve. In short, it runs like this:
as §2

Test [13] deals with Rattus norvegicus. The experiment in a line: In vivo inhibition of galactitol accumulation in the diaphragm of rat at a dose of 10 mg/kg/day. It is filed as functional.
Test [14] has as its system Rattus norvegicus. The experiment in a line: In vivo inhibition of galactitol accumulation in the diaphragm of rat. at a dose of 27 mg/kg/day. The class given is functional.
Test [15] concerns the target Aldo-keto reductase family 1 member B1 (Bos taurus) (UniProt P16116). Kind of test: […] inhibition of aldose reductase in partially purified bovine lens preparation at 10e-7 M concentration. In short, it runs like this: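 Enzyme partially purified from bovine lens by a published method, with the final chromatographic step omitted. Test compound was added at 1×10^-6 or 1×10^-7 M. Assays were run in duplicate, and the read-out was % inhibition of enzymatic activity.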

Test [16] concerns Rattus norvegicus. Kind of test: […] inhibition of sorbitol accumulation in rat sciatic nerves at 10e-6 M concentration; NS=not significant. The class given is functional. Particulars: Sciatic nerve. In short, it runs like this: as §2
The subject of test [17] is Rattus norvegicus. The experiment in a line: In vivo inhibition of galactitol accumulation in the diaphragm of rat at a dose of 67 mg/kg/day; NS =not significant. It is filed as functional, organism-based.
The test system of test [18] is Rattus norvegicus. The experiment in a line: In vivo inhibition of galactitol accumulation in the sciatic nerves of rat at a dose of 67 mg/kg/day; NS=not significant. It is filed as functional, organism-based. The following applies: Sciatic nerve.
Test [19] has as its system Rattus norvegicus. The experiment in a line: In vivo inhibition of galactitol accumulation in the sciatic nerves of rat at a dose of 105 mg/kg/day; NS=not significant. The class given is functional, organism-based. Particulars: Sciatic nerve.
Test [20] has as its system Rattus norvegicus. The experiment in a line: In vivo inhibition of galactitol accumulation in the diaphragm of rat at a dose of 105 mg/kg/day; NS=not significant. It is filed as functional, organism-based.
In test [21] the test system is Rattus norvegicus. The experiment in a line: In vivo inhibition of galactitol accumulation in the diaphragm of rat at a dose of 48 mg/kg/day. It is filed as functional.
The subject of test [22] is Rattus norvegicus. Kind of test: In vivo inhibition of galactitol accumulation in the diaphragm of rat. at a dose of 56 mg/kg/day; NS=not significant. It is filed as functional, organism-based.
The subject of test [23] is Rattus norvegicus. The experiment in a line: In vivo inhibition of galactitol accumulation in the sciatic nerves of rat at a dose of 55 mg/kg/day; NS=not significant. The following applies: Sciatic nerve. The class given is functional, organism-based.
Test [24] deals with Rattus norvegicus. Kind of test: In vivo inhibition of galactitol accumulation in the sciatic nerves of rat at a dose of 48 mg/kg/day; NS=not significant. The class given is functional, organism-based. The following applies: Sciatic nerve.
For test [25], the system named is Rattus norvegicus. Kind of test: In vivo inhibition of galactitol accumulation in the diaphragm of rat. at a dose of 48 mg/kg/day; NS =not significant. It is filed as functional, organism-based.
Test [26] deals with Rattus norvegicus. Kind of test: In vivo inhibition of galactitol accumulation in the sciatic nerves of rat at a dose of 46 mg/kg/day; NS=not significant. The class given is functional, organism-based. The following applies: Sciatic nerve.
Test [27] concerns Rattus norvegicus. The experiment in a line: […] inhibition of sorbitol accumulation in rat sciatic nerves at 10e-5 M concentration; NS=not significant. The class given is functional. The following applies: Sciatic nerve. In short, it runs like this:
as §2

Test [28] has as its system Rattus norvegicus. Kind of test: In vivo inhibition of galactitol accumulation in the diaphragm of rat at a dose of 46 mg/kg/day; NS =not significant. The class given is functional, organism-based.
For test [29], the system named is Rattus norvegicus. The experiment in a line: In vivo inhibition of galactitol accumulation in the diaphragm of rat at a dose of 4 mg/kg/day. The class given is functional.
Test [30] deals with Rattus norvegicus. Kind of test: In vivo inhibition of galactitol accumulation in the sciatic nerves of rat at a dose of 4 mg/kg/day. It is filed as functional. The following applies: Sciatic nerve.

Turning to `COc1ccc2c(/C(=N/C#N)N(C)CC(=O)O)cccc2c1C(F)(F)F`, the inhibition in [1] worked out at 81%; in test [7] it was 80%. In addition, the inhibition in vivo at 100 mg/kg/day came out at 61% in the test on Rattus norvegicus [2] and 72% with Rattus norvegicus [4]. In addition, the figures for the inhibition in vivo at 26 mg/kg/day with Rattus norvegicus [3] and in the test with Rattus norvegicus [6] were 30% and 44%, respectively. The Inhibition in the test with Rattus norvegicus [5] came to 70%; with Rattus norvegicus [8] it was 81%.
With `CSc1ccc2c(C(=S)N(C)CC(=O)O)cccc2c1C(F)(F)F`, the inhibition in test [1] turned out to be 95%; in test [7], 71%. For the same molecule, the inhibition in vivo at 10 mg/kg/day with Rattus norvegicus [9] came to 26%; with Rattus norvegicus [13], 86%. The inhibition in vivo at 27 mg/kg/day with Rattus norvegicus [10] amounted to 64%; in the test with Rattus norvegicus [14], 90%. The Inhibition with Rattus norvegicus [11] amounted to 93%; in the test on Rattus norvegicus [12] it was 72%.
For `COc1ccc2c(C(=O)N(CC(=O)O)C(=O)OCc3ccccc3)cccc2c1C(F)(F)F`, the results for the inhibition in test [1] and in test [15] were 89% and 66%, respectively. Moreover, the Inhibition in the test on Rattus norvegicus [11] was determined as 28%. Also, the inhibition entry with Rattus norvegicus [16], with Rattus norvegicus [17] and in the test on Rattus norvegicus [18] was “inactive” throughout.
With `COc1ccc2c(C(=O)N(CC(=O)O)C(=O)OCC(C)(C)C)cccc2c1C(F)(F)F`, the inhibition in test [1] was determined as 64%; in test [7], 18%. For the same molecule, the inhibition result in the test with Rattus norvegicus [19] and with Rattus norvegicus [20] was “inactive” each time. For the same molecule, the Inhibition was 37% with Rattus norvegicus [11] and 28% with Rattus norvegicus [12].
For `COC(=O)N(CC(=O)O)C(=O)c1cccc2c(C(F)(F)F)c(OC)ccc12`, the results for the inhibition in test [1] and in [7] were 97% and 82%, respectively. This molecule yielded an Inhibition in the test with Rattus norvegicus [11] of 58%. Besides, in the test on Rattus norvegicus [16], the inhibition result is “inactive”. The molecule further registered an inhibition in vivo at 48 mg/kg/day in the test with Rattus norvegicus [21] of 54%.
Consider `COc1ccc2c(/C(=N/S(=O)(=O)c3ccc(Br)cc3)N(C)CC(=O)O)cccc2c1C(F)(F)F`, for which the inhibition stood at 53% in test [1] and 5% in test [7]. In addition, the inhibition result in the test on Rattus norvegicus [22] and with Rattus norvegicus [23] was “inactive” in each case.
For the molecule `CCCOC(=O)N(CC(=O)O)C(=O)c1cccc2c(C(F)(F)F)c(OC)ccc12`, the inhibition in test [1] came out at 90%; in test [7], 81%. Moreover, the inhibition result in the test on Rattus norvegicus [24], in the test on Rattus norvegicus [16] and in the test on Rattus norvegicus [25] was “inactive” throughout. In the test on Rattus norvegicus [11], this molecule returned an Inhibition of 62%.
Turning to `COc1ccc2c(C(=O)N(CC(=O)O)C(=O)OC(C)C)cccc2c1C(F)(F)F`, the inhibition result in the test with Rattus norvegicus [26], with Rattus norvegicus [27] and with Rattus norvegicus [28] was “inactive” each time. This molecule also gave an inhibition in test [7] of 35%.
As for `O=C1NC(=O)[C@@]2(CCOc3ccc(F)cc32)N1` [SORBINIL], the inhibition came out at 45% in [1] and 10% in test [7]. Also, the values for the Inhibition with Rattus norvegicus [11], in the test on Rattus norvegicus [12] and in the test with Rattus norvegicus [5] were 96%, 27% and 74%, respectively. Also, the inhibition in vivo at 4 mg/kg/day with Rattus norvegicus [29] amounted to 69%; in the test on Rattus norvegicus [30] it was 55%.
